# Key:
# Type in all cases: functional
# Staphylococcus aureus [1] = test: In vitro antibacterial activity against Staphylococcus aureus 209P JC-1
# Summary of the method: (§1)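 Two-fold agar dilution MIC on Mueller-Hinton agar (pH 7.4), following the Japan Society of Chemotherapy MIC Committee method. Inoculum was about 10⁶ CFU, and growth was read after 20 h at 37 °C. MIC is reported in µg/mL.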
# Escherichia coli [2] = test: In vitro antibacterial activity against Escherichia coli NIHJ JC-2; summary of the method: as §1
# Pseudomonas aeruginosa [3] = test: In vitro antibacterial activity against Pseudomonas aeruginosa 12; summary of the method: as §1
# Mus musculus [4] = species: Mus musculus; test: Oral efficacy against Streptococcus pyogenes A65 on Systemic Infections in Mice
# Summary of the method: (§2)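 Groups of at least 10 male Std-ddY mice (20 ± 2 g) were infected ip, with S. pyogenes A65 at 3×10^7 cells or P. aeruginosa 12 at 4×10^3 cells. Compounds were suspended in 0.2% sodium carboxymethylcellulose and given orally at 0 and 6 h postinfection. The result is reported as ED50 in mg/kg.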
# Enterobacter cloacae = test: In vitro antibacterial activity against Enterobacter cloacae 963
# Serratia marcescens = test: In vitro antibacterial activity against Serratia marcescens S-9
# Summary of the method: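 MIC (µg/mL) by 2-fold agar dilution on Mueller-Hinton agar (pH 7.4), following the Japan Society of Chemotherapy MIC Committee method. Inoculum of about 10⁶ CFU. Growth was read after 20 h at 37 °C.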
# Mus musculus [5] = species: Mus musculus; test: Oral efficacy against Pseudomonas aeruginosa 12 on Systemic Infections in Mice; summary of the method: as §2
# Pseudomonas aeruginosa [6] = test: In vitro antibacterial activity against Pseudomonas aeruginosa IFO 3445; summary of the method: as §1
# Enterococcus faecalis = test: In vitro antibacterial activity against Streptococcus faecalis 2473; summary of the method: as §1
# Escherichia coli [7] = test: In vitro antibacterial activity against Escherichia coli P-5101; summary of the method: as §1
# Streptococcus pyogenes = test: In vitro antibacterial activity against Streptococcus pyogenes A65; summary of the method: as §1
# Moraxella bovis = test: In vitro antibacterial activity against glucose nonfermenter Moraxella bovis P-7101; summary of the method: as §1
# Klebsiella pneumoniae = test: In vitro antibacterial activity against Klebsiella pneumoniae 13; summary of the method: as §1
# [8] = system: Staphylococcus epidermidis; test: In vitro antibacterial activity against Streptococcus epidermis 8; summary of the method: as §1
# Staphylococcus aureus [9] = test: In vitro antibacterial activity against Staphylococcus aureus 50774; summary of the method: as §1
SMILES,MIC (Staphylococcus aureus [1]) [µg/mL],MIC (Escherichia coli [2]) [µg/mL],MIC (Pseudomonas aeruginosa [3]) [µg/mL],further results
O=C(O)c1cn(C2CC2)c2c(F)c(N3CCNCC3)c(F)c(O)c2c1=O,0.2,0.025,0.39,–
CN1CCN(c2c(F)c(F)c3c(=O)c(C(=O)O)cn(C4CC4)c3c2F)CC1,0.39,0.05,0.78,–
CSc1c(F)c(N2CCN(C)CC2)c(F)c2c1c(=O)c(C(=O)O)cn2C1CC1,3.13,0.2,12.5,–
C[C@@H]1CN(c2c(F)c(N)c3c(=O)c(C(=O)O)cn(C4CC4)c3c2F)[C@@H](C)CN1,0.78,0.39,3.13,–
CN(C)CCNc1c(F)c(N2CCN(C)CC2)c(F)c2c1c(=O)c(C(=O)O)cn2C1CC1,6.25,0.05,0.78,–
C[C@@H]1CN(c2c(F)c(N)c3c(=O)c(C(=O)O)cn(C4CC4)c3c2F)CCN1,0.05,0.0125,0.2,–
O=C(O)c1cn(C2CC2)c2c(F)c(N3CCNCC3)c(F)c(Cl)c2c1=O,0.1,0.0125,0.39,–
CN1CCN(c2c(F)c(Cl)c3c(=O)c(C(=O)O)cn(C4CC4)c3c2F)CC1,0.2,0.025,0.78,–
C[C@@H]1CN(c2c(F)cc3c(=O)c(C(=O)O)cn(C4CC4)c3c2F)C[C@H](C)N1,0.39,0.1,0.39,ED50 (Mus musculus [4]): 8.64 mg/kg; MIC (Enterobacter cloacae): 0.05 µg/mL; MIC (Serratia marcescens): 0.2 µg/mL; ED50 (Mus musculus [5]): 1.41 mg/kg; MIC (Pseudomonas aeruginosa [6]): 0.39 µg/mL; MIC (Enterococcus faecalis): 1.56 µg/mL; MIC (Escherichia coli [7]): 6.3 ng/mL; MIC (Streptococcus pyogenes): 0.39 µg/mL; MIC (Moraxella bovis): 0.78 µg/mL; MIC (Klebsiella pneumoniae): 0.05 µg/mL
CC1(C)CN(c2c(F)c(N)c3c(=O)c(C(=O)O)cn(C4CC4)c3c2F)CCN1,0.05,0.025,0.78,–
CN1CCN(c2c(F)c(OCc3ccccc3)c3c(=O)c(C(=O)O)cn(C4CC4)c3c2F)CC1,6.25,1.56,6.25,–
CN1CCN(c2c(F)c(N(C)C)c3c(=O)c(C(=O)O)cn(C4CC4)c3c2F)CC1,25,3.13,50,–
CN1CCN(c2c(F)c(S)c3c(=O)c(C(=O)O)cn(C4CC4)c3c2F)CC1,3.13,0.39,12.5,–
CN1CCN(c2c(F)c(NCc3ccccc3)c3c(=O)c(C(=O)O)cn(C4CC4)c3c2F)CC1,0.78,0.78,3.13,–
CNc1c(F)c(N2CCN(C)CC2)c(F)c2c1c(=O)c(C(=O)O)cn2C1CC1,0.78,0.1,1.56,–
CN1CCN(c2c(F)c(NCCO)c3c(=O)c(C(=O)O)cn(C4CC4)c3c2F)CC1,0.39,0.05,0.78,–

SMILES,MIC (Staphylococcus aureus [1]) [µg/mL],MIC (Escherichia coli [2]) [µg/mL],MIC (Pseudomonas aeruginosa [3]) [µg/mL],further results
CN1CCN(c2c(F)c(O)c3c(=O)c(C(=O)O)cn(C4CC4)c3c2F)CC1,0.2,0.05,0.78,–
COc1ccc(CSc2c(F)c(N3CCN(C)CC3)c(F)c3c2c(=O)c(C(=O)O)cn3C2CC2)cc1,100,12.5,> 100,–
CC1CN(c2c(F)c(N)c3c(=O)c(C(=O)O)cn(C4CC4)c3c2F)CCN1C (configuration not stated),0.05,0.0063,0.39,–
COc1c(F)c(N2CCN(C)CC2)c(F)c2c1c(=O)c(C(=O)O)cn2C1CC1,25,0.2,12.5,–
CN(C)CC1CN(c2c(F)c(N)c3c(=O)c(C(=O)O)cn(C4CC4)c3c2F)CCN1 (configuration not stated),0.05,0.1,1.56,–
C[C@@H]1CN(c2c(F)c(O)c3c(=O)c(C(=O)O)cn(C4CC4)c3c2F)C[C@H](C)N1,0.2,0.025,0.78,–
CN1CCN(c2c(F)c(Br)c3c(=O)c(C(=O)O)cn(C4CC4)c3c2F)CC1,0.39,0.05,0.78,–
Nc1c(F)c(N2CCNC(CO)C2)c(F)c2c1c(=O)c(C(=O)O)cn2C1CC1 (configuration not stated),0.05,0.025,0.2,–
C[C@@H]1CN(c2c(F)c(Cl)c3c(=O)c(C(=O)O)cn(C4CC4)c3c2F)C[C@H](C)N1,0.2,0.025,0.78,–
CC1CNCCN1c1c(F)c(N)c2c(=O)c(C(=O)O)cn(C3CC3)c2c1F (configuration not stated),0.2,0.05,0.78,–
CN1CCN(c2c(F)c(-n3cccc3)c3c(=O)c(C(=O)O)cn(C4CC4)c3c2F)CC1,3.13,0.39,12.5,–
C[C@@H]1NCCN(c2c(F)c(N)c3c(=O)c(C(=O)O)cn(C4CC4)c3c2F)[C@@H]1C (relative stereo),0.025,0.0125,0.78,–
O=C(O)c1cn(C2CC2)c2cc(N3CCNCC3)c(F)cc2c1=O [CIPROFLOXACIN],0.1,–,–,ED50 (Mus musculus [4]): 23.9 mg/kg; MIC [8]: 0.1 µg/mL; MIC (Serratia marcescens): 0.05 µg/mL; ED50 (Mus musculus [5]): 2.78 mg/kg; MIC (Staphylococcus aureus [9]): 0.2 µg/mL; MIC (Pseudomonas aeruginosa [6]): 0.2 µg/mL; MIC (Enterococcus faecalis): 1.56 µg/mL; MIC (Escherichia coli [7]): 6.3 ng/mL; MIC (Streptococcus pyogenes): 0.2 µg/mL; MIC (Moraxella bovis): 3.13 µg/mL; MIC (Klebsiella pneumoniae): 0.025 µg/mL
CC1COc2c(N3CCN(C)CC3)c(F)cc3c(=O)c(C(=O)O)cn1c23 (configuration not stated) [OFLOXACIN],0.78,–,–,ED50 (Mus musculus [4]): 10.8 mg/kg; MIC [8]: 0.2 µg/mL; MIC (Enterobacter cloacae): 0.1 µg/mL; MIC (Serratia marcescens): 0.2 µg/mL; ED50 (Mus musculus [5]): 6.62 mg/kg; MIC (Staphylococcus aureus [9]): 0.2 µg/mL; MIC (Pseudomonas aeruginosa [6]): 1.56 µg/mL; MIC (Enterococcus faecalis): 1.56 µg/mL; MIC (Escherichia coli [7]): 50 ng/mL; MIC (Streptococcus pyogenes): 0.39 µg/mL; MIC (Moraxella bovis): 1.56 µg/mL; MIC (Klebsiella pneumoniae): 0.1 µg/mL
C[C@@H]1CN(c2c(F)c(F)c3c(=O)c(C(=O)O)cn(C4CC4)c3c2F)C[C@H](C)N1 [ORBIFLOXACIN],0.39,0.05,1.56,–

# Reference: ChEMBL document CHEMBL1124792, “Synthesis and structure-activity relationships of 5-substituted 6,8-difluoroquinolones, including sparfloxacin, a new quinolone antibacterial agent with improved potency” (1990)
